Columns and labels:
[1] = system: Plasmodium falciparum; test: Antimalarial activity against chloroquine/pyrimethamine-resistant Plasmodium falciparum W2 after 48 hrs by [3H]hypoxanthine incorporation assay; type: functional, organism-based
Outline: (§1)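 [3H]hypoxanthine incorporation assay (Desjardins method, Milhous modification) with 48 h drug exposure. Compounds and controls were 2-fold diluted across 11 concentrations. IC50 was fitted by nonlinear logistic dose-response. Values are averaged where multiple results were generated, with relative errors usually <30%.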

[2] = Half life in human liver microsomes at 1 uM by LCMS analysis; type: ADME, Microsome
Outline: (§2)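 Compound at 1 μM final with 0.5 mg/mL pooled human or mouse liver microsomes, 1.3 mM NADP, 3.3 mM MgCl₂, 0.1 M PBS pH 7.4. Reaction started with 1 U/mL G6PD, shaken at 37 °C. Aliquots quenched with cold acetonitrile at 0, 10, 20, 30 and 60 min and quantified by LCMS. t₁/₂ taken from log plot of total ion chromatogram area remaining.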

[3] = system: Plasmodium falciparum; test: Antimalarial activity against chloroquine-sensitive Plasmodium falciparum D6 after 48 hrs by [3H]hypoxanthine incorporation assay; type: functional, organism-based; outline: as §1
[4] = system: HepG2; test: Cytotoxicity against human HepG2 cells after 1 to 4 hrs by MTS assay; type: cell-based
Outline: (§3)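 HepG2 and THP-1 cells grown in RPMI 1640 with 10% FBS at 37 °C, 5% CO₂, and passaged twice weekly. Compounds applied as continuous exposure. Viability read by MTS reagent, 1–4 h incubation, absorbance at 490 nm; IC₅₀ derived.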

[5] = system: THP-1; test: Cytotoxicity against human THP1 cells after 1 to 4 hrs by MTS assay; type: cell-based; outline: as §3
[6] = Half life in mouse liver microsomes at 1 uM by LCMS analysis; type: ADME, Microsome; outline: as §2
[7] = system: Plasmodium falciparum; test: Antimalarial activity against multidrug-resistant Plasmodium falciparum TM91C235 after 48 hrs by [3H]hypoxanthine incorporation assay; type: functional, organism-based; outline: as §1

Row | Structure (SMILES) | IC50 [1] | half-life at 1 µM [2] | IC50 [3] | IC50 [4] | IC50 [5] | half-life at 1 µM [6] | IC50 [7]
1 | CC[C@H]1OC(=O)[C@H](C)[C@@H](O[C@H]2C[C@@](C)(OC)[C@@H](O)[C@H](C)O2)[C@H](C)[C@@H](O[C@@H]2O[C@H](C)C[C@H](N(C)C)[C@H]2O)[C@](C)(O)C[C@@H](C)CN(CCNC(=O)Nc2ccccc2)[C@H](C)[C@@H](O)[C@]1(C)O | 67 nM | > 2 h | 223 nM | 48000 nM | 27000 nM | > 2 h | 103 nM
2 | CCNC(=O)NCCN1C[C@H](C)C[C@@](C)(O)[C@H](O[C@@H]2O[C@H](C)C[C@H](N(C)C)[C@H]2O)[C@@H](C)[C@H](O[C@H]2C[C@@](C)(OC)[C@@H](O)[C@H](C)O2)[C@@H](C)C(=O)O[C@H](CC)[C@@](C)(O)[C@H](O)[C@H]1C | 4930 nM | > 2 h | 3620 nM | – | – | > 2 h | 978 nM
3 | CC[C@H]1OC(=O)[C@H](C)[C@@H](O[C@H]2C[C@@](C)(OC)[C@@H](O)[C@H](C)O2)[C@H](C)[C@@H](O[C@@H]2O[C@H](C)C[C@H](N(C)C)[C@H]2O)[C@](C)(O)C[C@@H](C)CN(CCCN(CCC#N)C(=O)NC(C)C)[C@H](C)[C@@H](O)[C@]1(C)O | > 13400 nM | > 2 h | > 13400 nM | – | – | > 2 h | 1270 nM
4 | CCOC(=O)CCN(CCN1C[C@H](C)C[C@@](C)(O)[C@H](O[C@@H]2O[C@H](C)C[C@H](N(C)C)[C@H]2O)[C@@H](C)[C@H](O[C@H]2C[C@@](C)(OC)[C@@H](O)[C@H](C)O2)[C@@H](C)C(=O)O[C@H](CC)[C@@](C)(O)[C@H](O)[C@H]1C)C(=O)Nc1ccc2ccccc2c1 | 207 nM | > 2 h | 773 nM | 23000 nM | 20000 nM | > 2 h | 2150 nM
5 | CC[C@H]1OC(=O)[C@H](C)[C@@H](O[C@H]2C[C@@](C)(OC)[C@@H](O)[C@H](C)O2)[C@H](C)[C@@H](O[C@@H]2O[C@H](C)C[C@H](N(C)C)[C@H]2O)[C@](C)(O)C[C@@H](C)CN(CCNC(=O)NC(C)c2cccc3ccccc23)[C@H](C)[C@@H](O)[C@]1(C)O (stereo partly drawn) | 33 nM | > 2 h | 179 nM | 10000 nM | 8000 nM | > 2 h | 46 nM
6 | CC[C@H]1OC(=O)[C@H](C)[C@@H](O[C@H]2C[C@@](C)(OC)[C@@H](O)[C@H](C)O2)[C@H](C)[C@@H](O[C@@H]2O[C@H](C)C[C@H](N(C)C)[C@H]2O)[C@](C)(O)C[C@@H](C)CN(CCNC(=S)NCCc2ccccc2)[C@H](C)[C@@H](O)[C@]1(C)O | 102 nM | > 2 h | 203 nM | 9000 nM | 4000 nM | > 2 h | 128 nM
7 | CC[C@H]1OC(=O)[C@H](C)[C@@H](O)[C@H](C)[C@@H](O[C@@H]2O[C@H](C)C[C@H](N(C)C)[C@H]2O)[C@](C)(O)C[C@@H](C)CN(CCCNC(=S)NCc2ccccc2)[C@H](C)[C@@H](O)[C@]1(C)O | 3630 nM | > 2 h | 2040 nM | > 50000 nM | > 50000 nM | > 2 h | 1540 nM
8 | CC[C@H]1OC(=O)[C@H](C)[C@@H](O)[C@H](C)[C@@H](O[C@@H]2O[C@H](C)C[C@H](N(C)C)[C@H]2O)[C@](C)(O)C[C@@H](C)CN(CCNC(=O)Nc2ccc3ccccc3c2)[C@H](C)[C@@H](O)[C@]1(C)O | 99 nM | > 2 h | 318 nM | 16000 nM | 8000 nM | > 2 h | 106 nM
9 | CC[C@H]1OC(=O)[C@H](C)[C@@H](O[C@H]2C[C@@](C)(OC)[C@@H](O)[C@H](C)O2)[C@H](C)[C@@H](O[C@@H]2O[C@H](C)C[C@H](N(C)C)[C@H]2O)[C@](C)(O)C[C@@H](C)CN(CCCN(CCC#N)C(=O)Nc2ccc3ccccc3c2)[C@H](C)[C@@H](O)[C@]1(C)O | 178 nM | > 2 h | 118 nM | – | – | > 2 h | 116 nM
10 | CC[C@H]1OC(=O)[C@H](C)[C@@H](O[C@H]2C[C@@](C)(OC)[C@@H](O)[C@H](C)O2)[C@H](C)[C@@H](O[C@@H]2O[C@H](C)C[C@H](N(C)C)[C@H]2O)[C@](C)(O)C[C@@H](C)CN(CCN(CCC#N)C(=S)NCCc2ccccc2)[C@H](C)[C@@H](O)[C@]1(C)O | 64 nM | > 2 h | 295 nM | 7000 nM | 6000 nM | > 2 h | 369 nM
11 | CC[C@H]1OC(=O)[C@H](C)[C@@H](O[C@H]2C[C@@](C)(OC)[C@@H](O)[C@H](C)O2)[C@H](C)[C@@H](O[C@@H]2O[C@H](C)C[C@H](N(C)C)[C@H]2O)[C@](C)(O)C[C@@H](C)CN(CCNC(=O)NCc2ccccc2)[C@H](C)[C@@H](O)[C@]1(C)O | 287 nM | > 2 h | 320 nM | > 50000 nM | 35000 nM | > 2 h | 170 nM
12 | CC[C@H]1OC(=O)[C@H](C)[C@@H](O[C@H]2C[C@@](C)(OC)[C@@H](O)[C@H](C)O2)[C@H](C)[C@@H](O[C@@H]2O[C@H](C)C[C@H](N(C)C)[C@H]2O)[C@](C)(O)C[C@@H](C)CN(CCN(CCC#N)C(=O)Nc2ccc3ccccc3c2)[C@H](C)[C@@H](O)[C@]1(C)O | 125 nM | > 2 h | 525 nM | 11000 nM | 13000 nM | > 2 h | 224 nM
13 | CC[C@H]1OC(=O)[C@H](C)[C@@H](O)[C@H](C)[C@@H](O[C@@H]2O[C@H](C)C[C@H](N(C)C)[C@H]2O)[C@](C)(O)C[C@@H](C)CN(CCNC(=S)NCCCc2ccccc2)[C@H](C)[C@@H](O)[C@]1(C)O | 178 nM | > 2 h | 654 nM | 14000 nM | 7000 nM | > 2 h | 226 nM
14 | CC[C@H]1OC(=O)[C@H](C)[C@@H](O[C@H]2C[C@@](C)(OC)[C@@H](O)[C@H](C)O2)[C@H](C)[C@@H](O[C@@H]2O[C@H](C)C[C@H](N(C)C)[C@H]2O)[C@](C)(O)C[C@@H](C)CN(CCNC(=O)Nc2cccc3ccccc23)[C@H](C)[C@@H](O)[C@]1(C)O | 79 nM | > 2 h | 142 nM | 35000 nM | 14000 nM | > 2 h | 42 nM
15 | CC[C@H]1OC(=O)[C@H](C)[C@@H](O[C@H]2C[C@@](C)(OC)[C@@H](O)[C@H](C)O2)[C@H](C)[C@@H](O[C@@H]2O[C@H](C)C[C@H](N(C)C)[C@H]2O)[C@](C)(O)C[C@@H](C)CN(CCNC(=O)Nc2ccc3ccccc3c2)[C@H](C)[C@@H](O)[C@]1(C)O | 30 nM | > 2 h | 71 nM | 9000 nM | 5000 nM | > 2 h | 24 nM
16 | CC[C@H]1OC(=O)[C@H](C)[C@@H](O[C@H]2C[C@@](C)(OC)[C@@H](O)[C@H](C)O2)[C@H](C)[C@@H](O[C@@H]2O[C@H](C)C[C@H](N(C)C)[C@H]2O)[C@](C)(O)C[C@@H](C)CN(CCNC(=S)Nc2cccc3ccccc23)[C@H](C)[C@@H](O)[C@]1(C)O | 99 nM | > 2 h | 225 nM | 20000 nM | 9000 nM | > 2 h | 130 nM
17 | CC[C@H]1OC(=O)[C@H](C)[C@@H](O[C@H]2C[C@@](C)(OC)[C@@H](O)[C@H](C)O2)[C@H](C)[C@@H](O[C@@H]2O[C@H](C)C[C@H](N(C)C)[C@H]2O)[C@](C)(O)C[C@@H](C)CN(CCNC(=S)NCCCc2ccccc2)[C@H](C)[C@@H](O)[C@]1(C)O | 52 nM | > 2 h | 182 nM | 8000 nM | 5000 nM | > 2 h | 82 nM
18 | CC[C@H]1OC(=O)[C@H](C)[C@@H](O[C@H]2C[C@@](C)(OC)[C@@H](O)[C@H](C)O2)[C@H](C)[C@@H](O[C@@H]2O[C@H](C)C[C@H](N(C)C)[C@H]2O)[C@](C)(O)C[C@@H](C)CN(CCCNC(=O)NC(C)C)[C@H](C)[C@@H](O)[C@]1(C)O | > 5700 nM | > 2 h | > 1420 nM | – | – | > 2 h | > 5700 nM
19 | CC[C@H]1OC(=O)[C@H](C)[C@@H](O[C@H]2C[C@@](C)(OC)[C@@H](O)[C@H](C)O2)[C@H](C)[C@@H](O[C@@H]2O[C@H](C)C[C@H](N(C)C)[C@H]2O)[C@](C)(O)C[C@@H](C)CN(CCCN(CCC#N)C(=O)Nc2cccc3ccccc23)[C@H](C)[C@@H](O)[C@]1(C)O | 1380 nM | > 2 h | 523 nM | – | – | > 2 h | 255 nM
20 | CC[C@H]1OC(=O)[C@H](C)[C@@H](O[C@H]2C[C@@](C)(OC)[C@@H](O)[C@H](C)O2)[C@H](C)[C@@H](O[C@@H]2O[C@H](C)C[C@H](N(C)C)[C@H]2O)[C@](C)(O)C[C@@H](C)CN(CCNC(=O)NC(C)C)[C@H](C)[C@@H](O)[C@]1(C)O | 2060 nM | > 2 h | 1400 nM | – | – | > 2 h | 717 nM
